Assay results taken from publication PMC9073569 (JAMA Network Open, 2022).
Read-outs that look alike come from different tables or passages of the source.

How the values were obtained:
[1] = system: patients with pruritus receiving hemodialysis; assay type: in vivo, Japanese patients; conditions: for Constipation / Death / Malaise / Other serious adverse drug reactions / Pyrexia: placebo 0; for Adverse events leading to Discontinuation / Nausea: placebo 1 (2); for Adverse events leading to Interruption / Arthralgia / Blood pressure decreased / Other serious adverse events: placebo 2 (3); for Dizziness / Procedural hypotension / Somnolence / Vomiting: placebo 3 (5); for Adverse drug reactions / Nasopharyngitis: placebo 7 (11); for Adverse events: placebo 42 (67); for drug-related serious AEs (kind of event): patients recovered after discontinuing or suspending use of the study drug
[2] = Plasma concentrations of difelikefalin; assay type: in vivo, Japanese patients; conditions: weeks 1, 4, and 7; LC-MS/MS
In short: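 Test compound was given IV at 0.25, 0.5 or 1.0 μg/kg after each hemodialysis session, 3 times weekly, with volume set by dry weight. Plasma was sampled before the first dialysis (weeks 1, 2, 4, 7, 8), 5 min post-dose (weeks 1, 4, 7), before the second dialysis (weeks 1, 4, 7) and 1 h post-dose (week 7). Assay was LC-MS/MS; summaries included geometric means and geometric CV.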

[3] = system: pruritus in patients receiving hemodialysis; conditions: 0.5, 1.0, and 1.5 μg/kg; previous phase 2 trial in the US; cited from earlier work
[4] = system: moderate to severe pruritus in patients receiving hemodialysis; assay: 24-hour Worst Itching Intensity Numerical Rating Scale; assay type: in vivo, Japanese patients; conditions: week 8; for proportion of 4-point improvement in the NRS score: placebo 36%; for proportion of 3-point improvement in the NRS score: placebo 50%
In short: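 Adults aged 20 or older with ESKD on hemodialysis 3 times weekly for at least 12 weeks, with weekly mean NRS above 4, were randomized double-blind. Test compound or placebo was given IV after each dialysis session for 8 weeks. Worst itch over the prior 24 h (0–10) was logged daily in an e-diary and averaged weekly. Proportions improving ≥3 or ≥4 points at week 8 were compared with placebo by Fisher exact test.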

[5] = cited from earlier work
[6] = 0.25 μg/kg iv 3 times a week, 8 weeks, n = 61
[7] = 0.5 μg/kg iv 3 times a week, 8 weeks, n = 61
[8] = 1.0 μg/kg iv 3 times a week, 8 weeks, n = 62

Q: Which Constipation [1, 6] does the source give for difelikefalin here?
A: 5 (8) No. (%)

Q: And the Death [1, 6]?
A: 0 No. (%)

Q: And the Malaise [1, 6]?
A: 2 (3) No. (%)

Q: And the “Other serious adverse drug reactions” value [1, 6]?
A: 0 No. (%)

Q: What about the Pyrexia [1, 6] of the same substance?
A: 2 (3) No. (%)

Q: What about the “Adverse events leading to Discontinuation” value [1, 6] of the same substance?
A: 0 No. (%)

Q: What about the Nausea [1, 6] of the same substance?
A: 0 No. (%)

Q: And the “Adverse events leading to Interruption” value [1, 6]?
A: 0 No. (%)

Q: And the Arthralgia [1, 6]?
A: 3 (5) No. (%)

Q: What about the Blood pressure decreased [1, 6] of the same substance?
A: 0 No. (%)

Q: And the “Other serious adverse events” value [1, 6]?
A: 3 (5) No. (%)

Q: And the Dizziness [1, 6]?
A: 3 (5) No. (%)

Q: What about the Procedural hypotension [1, 6] of the same substance?
A: 4 (7) No. (%)

Q: And the Somnolence [1, 6]?
A: 2 (3) No. (%)

Q: What about the Vomiting [1, 6] of the same substance?
A: 1 (2) No. (%)

Q: What about the Adverse drug reactions [1, 6] of the same substance?
A: 9 (15) No. (%)

Q: What about the Nasopharyngitis [1, 6] of the same substance?
A: 8 (13) No. (%)

Q: What about the Adverse events [1, 6] of the same substance?
A: 44 (72) No. (%)

Q: And the “drug-related serious AEs (kind of event)” value ([1]; 0.5 μg/kg group)?
A: Altered state of consciousness

Q: And the Constipation [1, 7]?
A: 3 (5) No. (%)

Q: And the Death [1, 7]?
A: 0 No. (%)

Q: And the Malaise [1, 7]?
A: 2 (3) No. (%)

Q: And the “Other serious adverse drug reactions” value [1, 7]?
A: 1 (2) No. (%)

Q: What about the Pyrexia [1, 7] of the same substance?
A: 4 (7) No. (%)

Q: What about the “Adverse events leading to Discontinuation” value [1, 7] of the same substance?
A: 4 (7) No. (%)

Q: And the Nausea [1, 7]?
A: 1 (2) No. (%)

Q: What about the “Adverse events leading to Interruption” value [1, 7] of the same substance?
A: 5 (8) No. (%)

Q: What about the Arthralgia [1, 7] of the same substance?
A: 5 (8) No. (%)

Q: And the Blood pressure decreased [1, 7]?
A: 4 (7) No. (%)

Q: What about the “Other serious adverse events” value [1, 7] of the same substance?
A: 8 (13) No. (%)

Q: And the Dizziness [1, 7]?
A: 3 (5) No. (%)

Q: What about the Procedural hypotension [1, 7] of the same substance?
A: 3 (5) No. (%)

Q: And the Somnolence [1, 7]?
A: 3 (5) No. (%)

Q: What about the Vomiting [1, 7] of the same substance?
A: 1 (2) No. (%)

Q: And the Adverse drug reactions [1, 7]?
A: 9 (15) No. (%)

Q: What about the Nasopharyngitis [1, 7] of the same substance?
A: 6 (10) No. (%)

Q: And the Adverse events [1, 7]?
A: 47 (77) No. (%)

Q: What about the “drug-related serious AEs (kind of event)” value ([1]; 1.0 μg/kg group) of the same substance?
A: obstruction in the small intestine

Q: What about the Constipation [1, 8] of the same substance?
A: 7 (11) No. (%)

Q: What about the Death [1, 8] of the same substance?
A: 0 No. (%)

Q: And the Malaise [1, 8]?
A: 4 (6) No. (%)

Q: And the “Other serious adverse drug reactions” value [1, 8]?
A: 1 (2) No. (%)

Q: And the Pyrexia [1, 8]?
A: 0 No. (%)

Q: And the “Adverse events leading to Discontinuation” value [1, 8]?
A: 5 (8) No. (%)

Q: And the Nausea [1, 8]?
A: 4 (6) No. (%)

Q: What about the “Adverse events leading to Interruption” value [1, 8] of the same substance?
A: 5 (8) No. (%)

Q: What about the Arthralgia [1, 8] of the same substance?
A: 2 (3) No. (%)

Q: And the Blood pressure decreased [1, 8]?
A: 3 (5) No. (%)

Q: What about the “Other serious adverse events” value [1, 8] of the same substance?
A: 5 (8) No. (%)

Q: And the Dizziness [1, 8]?
A: 5 (8) No. (%)

Q: What about the Procedural hypotension [1, 8] of the same substance?
A: 2 (3) No. (%)

Q: What about the Somnolence [1, 8] of the same substance?
A: 6 (10) No. (%)

Q: What about the Vomiting [1, 8] of the same substance?
A: 4 (6) No. (%)

Q: What about the Adverse drug reactions [1, 8] of the same substance?
A: 17 (27) No. (%)

Q: And the Nasopharyngitis [1, 8]?
A: 3 (5) No. (%)

Q: What about the Adverse events ([1]; 1.0 μg/kg iv 3 times a week, 8 weeks, n = 62, P = .02) of the same substance?
A: 53 (85) No. (%)

Q: And the “changes in clinical laboratory tests, vital signs, and 12-lead electrocardiogram” value ([1]; 0.25, 0.5 and 1.0 μg/kg iv 3 times a week, 8 weeks)?
A: No notable changes

Q: And the “plasma difelikefalin concentrations in relation to body weight classification” value [2]?
A: No significant differences

Q: And the “dose response in relation to efficacy” value [3]?
A: no clear dose response

Q: And the “proportion of 4-point improvement in the NRS score” value (shortened to “proportion of 4-point improvement”) ([4]; 0.25 μg/kg iv 3 times a week, n = 20 of 59)?
A: 34%

Q: What about the “proportion of 3-point improvement in the NRS score” value (“proportion of 3-point improvement” for short) ([4]; 0.25 μg/kg iv 3 times a week, n = 31 of 59) of the same substance?
A: 53%

Q: What about the “proportion of 4-point improvement” value ([4]; 0.5 μg/kg iv 3 times a week, n = 27 of 53) of the same substance?
A: 51%

Q: What about the “proportion of 3-point improvement” value ([4]; 0.5 μg/kg iv 3 times a week, n = 32 of 53) of the same substance?
A: 60%

Q: What about the “proportion of 4-point improvement” value ([4]; 1.0 μg/kg iv 3 times a week, n = 23 of 53) of the same substance?
A: 43%

Q: What about the “proportion of 3-point improvement” value ([4]; 1.0 μg/kg iv 3 times a week, n = 30 of 53) of the same substance?
A: 57%

Q: What about the “transfer to the CNS” value [5] of the same substance?
A: limited
